In the library only some 3.3% were active in any assay of this set; here they are far more common.
SIAE primary = blocks human sialic acid acetylesterase; SIAE FP-Rh probe binding, fluorescence polarization; 370,000 tested, 0.69% active; inhibition, % at 9.66 µM; AID 1053197; Q9HAT2;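 active = inhibition above a cutoff: mean of compounds within the control limits plus 3 SD of those, cut at about 17% in these data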
Target sequence (Q9HAT2 whole entry, looked up): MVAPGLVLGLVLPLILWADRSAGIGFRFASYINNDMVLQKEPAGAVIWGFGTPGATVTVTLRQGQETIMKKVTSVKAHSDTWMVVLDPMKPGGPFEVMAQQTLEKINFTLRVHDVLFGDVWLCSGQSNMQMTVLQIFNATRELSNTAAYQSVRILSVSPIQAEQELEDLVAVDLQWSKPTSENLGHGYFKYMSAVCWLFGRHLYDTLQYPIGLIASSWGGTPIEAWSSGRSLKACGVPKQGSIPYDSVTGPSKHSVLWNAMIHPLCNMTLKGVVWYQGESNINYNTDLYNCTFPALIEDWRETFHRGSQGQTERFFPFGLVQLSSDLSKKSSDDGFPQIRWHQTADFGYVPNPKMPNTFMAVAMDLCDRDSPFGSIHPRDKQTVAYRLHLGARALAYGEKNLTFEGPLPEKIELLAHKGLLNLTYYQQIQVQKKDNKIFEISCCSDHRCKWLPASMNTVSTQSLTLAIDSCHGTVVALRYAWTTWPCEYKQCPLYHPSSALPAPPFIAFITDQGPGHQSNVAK
TDP2 absorb = blocks human TDP2 phosphodiesterase activity; recombinant TDP2, T5PNP hydrolysis, p-nitrophenol absorbance 415 nm; inhibition, % at 12.8 µM; 370,000 tested, 0.34% active; AID 720702;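 active = inhibition above the mean of all tested compounds plus 3 SD, set per campaign, cut at about 25% in these data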
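Read-out basis: percent inhibition. System: recombinant human TDP2. Buffer or medium: Mg2+-containing Tris-HCl buffer, pH 7.5. Repeats: single replicate. Timing: reaction 2 h, 37 °C. Benchmarks: high control without enzyme, low control DMSO plus TDP2. Probe or stimulus: 5 mM T5PNP. Doses: 12.8 µM only. Measured by: epi absorbance of p-nitrophenol freed from T5PNP by hydrolysis.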
LEDGF integ inh = blocks HIV-1 LEDGF/p75-dependent DNA integration | 370,000 tested, 0.64% active | AID 743269 | TR-FRET IN-LEDGF/p75 DNA integration, Eu/Cy5 | inhibition, % at 3.7 µM;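 active = inhibition above the screen-wide mean plus 3 SD, cut at about 13% in these data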;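 note: signal is the Cy5 over europium emission ratio at 671 and 618 nm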
UHRF1 MBD2 ctr = UHRF1 methyl-DNA binding inhibition | Q96T88 | UHRF1 binding to methylated oligo, TR-FRET | inhibition, % at 4.4 µM | 370,000 tested, 0.75% active; in the data active = inhibition above about 21%;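 note: UHRF1 SRA domain binding a hemimethylated CpG hairpin DNA probe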
MBD2 DNA inh = blocks human MBD2 binding to methylated DNA; TR-FRET, MBD2 binding to methylated oligonucleotide; inhibition, % at 4.4 µM; 370,000 tested, 0.31% active; in the data active = inhibition above about 13%
PRMT1 inh = inhibitors of human PRMT1; AID 652257; inhibition, % at 2.79 µM; recombinant PRMT1, activity-based probe fluorescence polarization; 370,000 tested, 1.3% active;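 active = inhibition above about 21% made by adding two undisclosed values, limit read from the data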
Each line names hits and unclear results; the compound was inactive in the other large screens.

O=C(CCc1ccccc1)N[C@@H]1c2ccccc2CC[C@H]1OCc1ccccc1	UHRF1 MBD2 ctr 22.6
O=C(NCCO)c1nc2ccccc2s1	none
O=C(NCc1ccco1)c1cccc2c1C(=O)c1ccc(N3CCCC3)cc1S2(=O)=O	PRMT1 inh 37
Cc1c(N2C(=O)/C(=C/c3ccccc3)SC2=S)c(=O)n(-c2ccccc2)n1C	none
Cc1ccc(N2C(=O)N(CC(=O)Nc3cccc(Cl)c3)C(=O)C2C)cc1 (stereo not given)	none
C[C@@H]1C=C(C(=O)NCc2nc3ccccc3[nH]2)O[C@H](OCc2ccc(CO)cc2)C1	none
Clc1cccc(-c2nc3nc4ccccc4nc3n2Cc2ccccc2)c1	UHRF1 MBD2 ctr 29
O=C1CC(=O)Nc2cc(S(=O)(=O)NCc3cccs3)ccc2N1	UHRF1 MBD2 ctr 23.6
CCCN(CCC)Cc1cc(=O)oc2cc3c(cc12)CCC3	UHRF1 MBD2 ctr 31
Cc1ccc(S(=O)(=O)N2CCCCC2)cc1NC(=O)COC(=O)c1cccn1C	UHRF1 MBD2 ctr 40.0
O=c1c(O)c(-c2ccc(O)cc2)oc2cc(O)cc(O)c12	SIAE primary 21
COc1ccc(-n2c(CN3CCC(C(N)=O)CC3)nc3ccc([N+](=O)[O-])cc3c2=O)c(OC)c1	LEDGF integ inh 23.4
Cc1ccc(S(=O)(=O)CCC(=O)NNC(=O)CN(C)S(=O)(=O)c2ccc(C)cc2)cc1	none
O=S(=O)(N1CCCCC1)n1c(Cc2ccccc2)nc2ccccc21	UHRF1 MBD2 ctr 35
CC(C)C[C@@H](CN)NC(=O)c1nc[nH]c1C(=O)N[C@@H](Cc1c[nH]c2ccccc12)C(=O)CNC[C@H](C)NC(=O)c1nc[nH]c1C(=O)N[C@@H](CC(=O)O)C(=O)O	UHRF1 MBD2 ctr 22
O=C(Nc1c(-c2ccc(F)cc2)nc2ncccn12)c1ccccc1	none
COc1ccc(CN2CC(C(=O)NCCCN3CCN(C)CC3)CC2=O)cc1 (stereo not given)	MBD2 DNA inh 18
Clc1ccc(NNc2ccnc3cc(Cl)ccc23)cc1	none
O=C(CCc1c[nH]c2ccccc12)N1CCN(c2ccc(F)cc2)CC1	none
CCOc1ccc2c(O)csc2c1	PRMT1 inh 41
ONC(=Nc1ccc(Cl)cc1)c1ccc(Cl)cc1	none
Cc1ccc(/C=N/N=C2\SCC(=O)N2CC2CC2)cc1	none
CC(=O)Nc1ccc(NC(=O)Nc2cccc(Cl)c2)cc1	none
Cc1ccc(N(Cc2cc3ccc(C)cc3[nH]c2=O)C(=O)c2ccco2)cc1	none
COc1cccc(C(=O)NN2C(=O)C3C4C=CC(O4)C3C2=O)c1 (stereo not given)	PRMT1 inh 23
O=C(CSc1nc2ccccc2o1)c1cc2ccccc2oc1=O	none
CCN(CC)C(=O)CC[C@H]1CC[C@]2(CCCN(C(=O)C3CCCC3)C2)O1	none
COC(=O)[C@]12C[C@H](CC(=O)NCC34CC5CC(CC(C5)C3)C4)C(=O)N(Cc3ccco3)C1=C[C@H](C(C)C)O[C@@H]2C1CC1	none
S=C1NC[C@H](Cc2ccccc2)N1CC1CCN(CCCC2CCCCC2)CC1	none
O=C1CS/C(=N\N=C\c2ccccc2Cl)N1CC1CC1	UHRF1 MBD2 ctr 24.7
Cc1ccc(S(=O)(=O)Nn2c(O)c(C=C3N=c4ccccc4=N3)sc2=S)cc1	PRMT1 inh 25
Cc1ccc(O)c(NC2=C(Cl)C(=O)N(Cc3ccccc3)C2=O)c1	PRMT1 inh 24
COc1cccc(-c2oc3c(c2C(=O)OCCN2CCCCC2)C(O)CCC3)c1 (stereo not given)	none
O=C(CCc1ccc(O)c(O)c1)N/N=C/c1cc2c(cc1[N+](=O)[O-])OCO2	LEDGF integ inh 53, UHRF1 MBD2 ctr 28
CC(=O)OCC1=C(C(=O)O)N2C(=O)C(NC(=O)C(C)Cn3nc(C)c(Cl)c3C)C2SC1 (stereo not given)	PRMT1 inh 25
COC(=O)[C@]12C[C@H](CC(=O)NCCC(C)C)C(=O)N(Cc3ccc(Cl)cc3Cl)C1=C[C@H](C(C)(C)C)O[C@@H]2C	none
CCCCOCCCNC(=O)C[C@H]1C[C@@]2(C(=O)OC)C(=C[C@H](C(C)C)O[C@@H]2C2CC2)N(Cc2ccccc2)C1=O	none
COc1cccc(C2NC(CCSC)(C(=O)O)C3C(=O)N(C(C)C)C(=O)C23)c1O (stereo not given)	SIAE primary 21
O=C(Nc1cccs1)Nc1ccc(Br)cc1F	SIAE primary 20.1
Cc1ccc2[nH]c(=O)c(C3C(C#N)=C(N)Oc4c3ccc3cccnc43)cc2c1 (stereo not given)	SIAE primary 25
C[C@@H]1CCN(C2CC2)S(=O)(=O)c2c(cccc2N2CCC[C@H]2C)O1	none
CC(C)=C1C(=O)NN(c2ccc(F)c(Cl)c2)C1=O	none
Cc1ccc(C(=O)Nc2nc3ccccc3c(=O)s2)cc1	PRMT1 inh 59
COc1cccc(CNC(=O)CN2CCCc3ccccc32)c1OC	none
CCCn1c(N)c(N2CCCCC2)c(=O)n(CC(=O)Nc2ccccc2C)c1=O	none
CCOC(=O)c1c(-c2ccc(C)o2)csc1NC(=O)CN(C)CC(=O)Nc1ccc(C)cc1	PRMT1 inh 22
Cc1cc(C)cc(OCC(=O)NC2CCCc3ccccc32)c1 (stereo not given)	UHRF1 MBD2 ctr 21.3
CCOC(=O)N1CCN(C(=O)C[C@@H]2C(=O)N(Cc3ccc(OC)cc3)/C3=C/CCCCC[C@@]32C(=O)OCC)CC1	none
CC(C)c1ccc(NC(=O)O[C@@H]2CC[C@@]34CCCN3C(=O)CCC[C@H]4C2)cc1	none
O=C(NCc1ccc(C(=O)N2CCCN(Cc3ccccc3)CC2)cc1)c1cccc(Br)c1	none
O=C1NC(=S)SC1=Cc1ccccc1Cl	none
CC(=O)Nc1ccc2oc(-c3ccccc3)nc2c1	UHRF1 MBD2 ctr 23
NS(=O)(=O)c1ccc(NC(=S)NC2CCCCCC2)cc1	PRMT1 inh 24
Cc1ccc(CNC(=O)c2ccc(N3CCC4(CC3)CC(c3ccccc3)=NO4)c([N+](=O)[O-])c2)cc1	UHRF1 MBD2 ctr 22
O=C1NC[C@H](CCCCN2C[C@H](Cc3ccc(O)cc3)N(CCc3ccc(O)cc3)C(=O)C2=O)N(Cc2ccccc2)C1=O	UHRF1 MBD2 ctr 22
O=C(N/N=C/c1ccoc1)c1cc(O)cc(O)c1	UHRF1 MBD2 ctr 28.5
CCCCCC(=O)Nc1cccc(C2=NOC3(C2)C[C@@H](C(N)=O)N(C(=O)c2cc([N+](=O)[O-])cc([N+](=O)[O-])c2C)C3)c1 (stereo not given in full)	none
CC(C)(C)N(Cc1cn(CC2CCCCC2)nn1)S(=O)(=O)c1ccc(F)cc1Br	none
O=C(CSc1nnc(CN2CCOCC2)n1-c1ccc(Cl)cc1)N1CCc2ccccc21	none
Cc1ccc(-c2cc(C(=O)N3CCN(c4ncccn4)CC3)c3cc(Br)ccc3n2)o1	PRMT1 inh 49.4
CCOc1ccc(N2C(=O)CC(SCCN)C2=O)cc1 (stereo not given)	PRMT1 inh 22
Cc1cccnc1NC(=O)COc1ccc2oc3c(c2c1)CCCC3	none
CC(C)CNC(=S)N1CCC(NC(=O)c2ccco2)CC1	UHRF1 MBD2 ctr 22.9

Screening results as filed in PubChem BioAssay.
